A short description of series [1]: Selectivity index, ratio of IC50 for rat L6 cells to IC50 for Trypanosoma brucei rhodesiense STIB 900. The series is classed as toxicity, cell-based. As to conditions: read-out: Ratio IC50. In a few lines: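 SI was calculated as IC50 in L6 cells divided by IC50 against T. b. rhodesiense, with both values from the Alamar Blue assays.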
A further series concerns L6. Briefly: Cytotoxicity against rat L6 cells after 70 hrs by alamar blue assay. The series is classed as cell-based. Particulars: L6, 70 h. Put shortly:
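Rat skeletal myoblasts (L6) were kept in RPMI 1640 with L-glutamine, 5.95 g/L HEPES, 2 g/L NaHCO3 and 10% FBS at 37 °C in 5% CO2, seeded at 4000 cells/well, then given fresh medium 24 h later with or without serial threefold drug dilutions. Podophyllotoxin served as reference. After 70 h, Alamar Blue was added for 2 h more and read at ex 536/em 588 nm. IC50 came from sigmoidal curves, ≥3 independent repeats.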
In general terms: Alamar Blue is a resazurin reagent that responds to reducing activity.

The subject of series [2] is Trypanosoma brucei rhodesiense. The experiment in a line: Antitrypanosomal activity against bloodstream form of Trypanosoma brucei rhodesiense STIB 900 after 70 hrs by alamar blue assay. The series is classed as functional, organism-based. Particulars: STIB 900, 70 h. In a few lines: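 T. b. rhodesiense STIB 900 bloodstream forms were grown at 37 °C in humidified 5% CO2 in MEM with Earle's salts plus 0.2 mM 2-mercaptoethanol, 1 mM sodium pyruvate, 0.5 mM hypoxanthine and 15% heat-inactivated horse serum. Serial threefold dilutions were tested with Alamar Blue read-out (ex 536/em 588 nm). IC50 was taken from sigmoidal growth-inhibition curves over at least three independent repeats (mean ± SEM).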

Molecules are shown by their SMILES.

Broadly, the IC50 is the point on the concentration scale where inhibition reaches its midpoint. Higher therefore signals a need for much substance. Turning to `C=C(COC(C)=O)C(=O)O[C@H]1CC(=C)[C@@H]2C[C@H](OC(C)=O)C(=C)[C@@H]2[C@H]2OC(=O)C(=C)[C@@H]21`, in series [1], the selectivity ratio was 2.3. Also, the IC50 in the series on L6 turned out to be 4940 nM; in series [2], 2130 nM.
The corresponding values for `C=C(COC(C)=O)C(=O)O[C@H]1CC(=C)[C@@H]2C[C@H](O)C(=C)[C@@H]2[C@H]2OC(=O)C(=C)[C@@H]21` are 3.4, 6390 nM and 1860 nM.
On to `C=C(C)C(=O)O[C@H]1CC(=C)[C@@H]2C[C@H](OCOC)C(=C)[C@@H]2[C@H]2OC(=O)C(=C)[C@@H]21`, for which, in series [1], the selectivity ratio came to 0.9. The IC50 in the series with L6 came out at 300 nM; in series [2], 340 nM.
In the case of `C=C1C(=O)O[C@@H]2[C@H]3C(=C)[C@@H](OCOC)C[C@H]3C(=C)C[C@H](O)[C@@H]12`, in series [1], the selectivity ratio worked out at 0.4. Moreover, the values for the half-inhibitory concentration (IC50) (in the series with L6; in series [2]) were 860 nM and 2210 nM, respectively.
Turning to `C=C(COCOC)C(=O)O[C@H]1CC(=C)[C@@H]2C[C@H](OCOC)C(=C)[C@@H]2[C@H]2OC(=O)C(=C)[C@@H]21`, the selectivity ratio in series [1] was 0.4. The IC50 was determined as 170 nM in the series on L6 and 480 nM in series [2].
The matching figures for `C=C(C)C(=O)O[C@H]1CC(=C)[C@@H]2C[C@H](O)C(=C)[C@@H]2[C@H]2OC(=O)C(=C)[C@@H]21` [AGUERIN B]: 1.9, 330 nM and 170 nM.
Consider `C=C(CO)C(=O)O[C@H]1CC(=C)[C@@H]2C[C@H](O)C(=C)[C@@H]2[C@H]2OC(=O)C(=C)[C@@H]21` [CYNAROPICRIN], for which the selectivity ratio in series [1] was 7.8. Further, the 50% inhibitory concentration (IC50) with L6 was 2190 nM; in series [2], 280 nM.
In the case of `C=C1C(=O)O[C@@H]2[C@H]3C(=C)[C@@H](O)C[C@H]3C(=C)C[C@H](O)[C@@H]12` [DESACYLCYNAROPICRIN], the selectivity ratio in series [1] worked out at 1. Moreover, the IC50 with L6 is 4940 nM; in series [2], 4920 nM.

Values taken from ChEMBL document CHEMBL3112397, “Antitrypanosomal structure-activity-relationship study of synthetic cynaropicrin derivatives” (Bioorg Med Chem Lett, 2014).
